Assay results reported in ChEMBL document CHEMBL4616704, “Discovery of an Atropisomeric PI3Kβ Selective Inhibitor through Optimization of the Hinge Binding Motif” (ACS Med Chem Lett, 2020).
Values joined by “and” are separate entries in the source; they are usually repeats but may differ in a detail not shown here. Equal entries are not always repeated.

How the values were obtained:
[1] = target: PI3-kinase p110-delta/p85-alpha (Homo sapiens, UniProt O00329); assay: Inhibition of human p110delta catalytic subunit/p85alpha using PIP2 as substrate after 30 mins in presence of ATP at 2xKm concentration by TR-FRET assay; type: protein-complex assay
Chain of PI3-kinase p110-delta/p85-alpha (P27986 whole entry, canonical isoform): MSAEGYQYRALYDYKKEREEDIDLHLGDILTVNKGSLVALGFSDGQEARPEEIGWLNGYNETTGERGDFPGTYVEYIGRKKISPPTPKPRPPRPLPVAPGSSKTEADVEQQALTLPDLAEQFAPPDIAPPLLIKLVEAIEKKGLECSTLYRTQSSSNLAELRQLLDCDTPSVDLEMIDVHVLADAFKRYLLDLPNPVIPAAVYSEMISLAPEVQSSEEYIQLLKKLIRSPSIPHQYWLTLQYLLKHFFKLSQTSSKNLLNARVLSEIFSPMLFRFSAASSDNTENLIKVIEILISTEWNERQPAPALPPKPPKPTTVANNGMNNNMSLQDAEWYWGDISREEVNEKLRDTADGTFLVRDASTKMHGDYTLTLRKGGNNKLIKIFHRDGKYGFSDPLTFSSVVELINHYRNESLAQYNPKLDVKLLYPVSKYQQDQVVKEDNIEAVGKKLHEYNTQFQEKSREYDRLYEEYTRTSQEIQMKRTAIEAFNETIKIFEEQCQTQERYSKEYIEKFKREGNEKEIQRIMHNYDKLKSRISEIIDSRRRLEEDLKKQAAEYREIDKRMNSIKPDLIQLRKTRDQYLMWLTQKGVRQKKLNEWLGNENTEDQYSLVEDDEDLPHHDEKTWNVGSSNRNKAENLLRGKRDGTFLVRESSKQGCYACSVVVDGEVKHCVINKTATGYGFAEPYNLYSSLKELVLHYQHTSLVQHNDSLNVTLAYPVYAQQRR
Chain of PI3-kinase p110-delta/p85-alpha (O00329 whole entry, canonical isoform): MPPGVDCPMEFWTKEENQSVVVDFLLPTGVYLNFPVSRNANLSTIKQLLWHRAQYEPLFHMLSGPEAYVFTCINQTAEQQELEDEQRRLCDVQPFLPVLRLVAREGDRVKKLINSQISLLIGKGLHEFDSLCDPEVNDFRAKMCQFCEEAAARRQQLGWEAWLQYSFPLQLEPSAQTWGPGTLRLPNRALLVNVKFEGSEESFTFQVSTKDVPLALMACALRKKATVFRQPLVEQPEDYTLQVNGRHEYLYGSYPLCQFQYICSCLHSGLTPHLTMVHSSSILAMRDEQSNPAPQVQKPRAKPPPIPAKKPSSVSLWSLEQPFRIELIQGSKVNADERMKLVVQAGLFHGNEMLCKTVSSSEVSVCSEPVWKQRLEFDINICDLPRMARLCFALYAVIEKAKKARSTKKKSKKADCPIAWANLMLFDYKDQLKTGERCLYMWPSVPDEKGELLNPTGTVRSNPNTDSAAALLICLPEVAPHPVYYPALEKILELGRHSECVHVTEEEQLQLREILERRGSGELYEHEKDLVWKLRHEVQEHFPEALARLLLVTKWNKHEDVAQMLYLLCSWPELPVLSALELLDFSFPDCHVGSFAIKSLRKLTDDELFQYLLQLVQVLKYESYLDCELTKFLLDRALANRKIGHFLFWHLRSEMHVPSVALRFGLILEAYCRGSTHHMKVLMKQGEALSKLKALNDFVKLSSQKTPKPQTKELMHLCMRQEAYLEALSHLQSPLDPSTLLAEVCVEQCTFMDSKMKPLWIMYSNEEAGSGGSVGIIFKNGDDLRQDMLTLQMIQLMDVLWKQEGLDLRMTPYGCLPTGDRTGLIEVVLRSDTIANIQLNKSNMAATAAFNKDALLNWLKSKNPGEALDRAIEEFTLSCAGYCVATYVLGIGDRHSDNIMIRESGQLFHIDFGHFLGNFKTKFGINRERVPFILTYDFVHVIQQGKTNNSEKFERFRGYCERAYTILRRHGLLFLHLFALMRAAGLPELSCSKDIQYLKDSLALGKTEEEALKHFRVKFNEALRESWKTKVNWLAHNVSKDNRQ
Method in brief: (§1)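 Class I PI3K isoforms assayed in vitro for kinase inhibition with ATP at 2Km steady-state concentration; IC50 values averaged over at least 2 determinations.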

[2] = target: Phosphatidylinositol 4,5-bisphosphate 3-kinase catalytic subunit gamma isoform (Homo sapiens, UniProt P48736); assay: Inhibition of human full length p110gamma using PIP2 as substrate after 30 mins in presence of ATP at 2xKm concentration by TR-FRET assay
[3] = target: PI3-kinase p110-alpha/p85-alpha (Homo sapiens, UniProt P42336); assay: Inhibition of human full length p110alpha/p85alpha using PIP2 as substrate after 30 mins in presence of ATP at 2xKm concentration by TR-FRET assay; type: protein-complex assay; method in brief: as §1
Chain of PI3-kinase p110-alpha/p85-alpha (P27986 whole entry): as the sequence (P27986 whole entry, canonical isoform) above
Chain of PI3-kinase p110-alpha/p85-alpha (P42336 whole entry): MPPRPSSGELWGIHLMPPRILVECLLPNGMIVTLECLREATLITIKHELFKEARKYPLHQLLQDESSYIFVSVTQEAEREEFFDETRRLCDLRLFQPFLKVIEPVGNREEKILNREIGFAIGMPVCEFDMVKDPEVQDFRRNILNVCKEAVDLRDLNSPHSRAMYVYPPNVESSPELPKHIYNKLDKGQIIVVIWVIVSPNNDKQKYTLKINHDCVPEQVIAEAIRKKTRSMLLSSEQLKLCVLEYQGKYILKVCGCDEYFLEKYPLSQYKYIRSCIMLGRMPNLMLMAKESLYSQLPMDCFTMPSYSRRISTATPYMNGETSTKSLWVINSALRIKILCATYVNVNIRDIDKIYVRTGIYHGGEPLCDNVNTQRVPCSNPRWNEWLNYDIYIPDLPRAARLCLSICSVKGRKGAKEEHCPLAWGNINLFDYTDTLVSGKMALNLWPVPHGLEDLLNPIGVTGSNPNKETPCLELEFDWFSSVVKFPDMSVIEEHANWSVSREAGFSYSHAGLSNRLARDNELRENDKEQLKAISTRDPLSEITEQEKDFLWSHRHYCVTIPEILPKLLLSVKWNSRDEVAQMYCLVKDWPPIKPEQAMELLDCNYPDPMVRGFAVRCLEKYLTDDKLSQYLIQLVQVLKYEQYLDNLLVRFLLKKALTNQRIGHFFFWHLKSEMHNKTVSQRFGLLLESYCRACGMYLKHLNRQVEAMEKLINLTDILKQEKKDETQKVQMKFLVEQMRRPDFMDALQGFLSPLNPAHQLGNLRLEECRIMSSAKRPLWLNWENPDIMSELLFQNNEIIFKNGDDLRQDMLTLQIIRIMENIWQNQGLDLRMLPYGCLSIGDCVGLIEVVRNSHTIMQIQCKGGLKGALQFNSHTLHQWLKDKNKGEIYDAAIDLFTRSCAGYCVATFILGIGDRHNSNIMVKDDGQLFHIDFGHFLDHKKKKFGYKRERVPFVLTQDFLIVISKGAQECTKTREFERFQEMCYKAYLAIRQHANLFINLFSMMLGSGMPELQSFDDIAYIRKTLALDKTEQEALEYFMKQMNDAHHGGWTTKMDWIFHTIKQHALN

Cytochrome P450 3A4 = Cytochrome P450 3A4 (Homo sapiens, UniProt P08684); assay: Inhibition of human CYP3A4; type: ADME
Chain of Cytochrome P450 3A4 (P08684 whole entry): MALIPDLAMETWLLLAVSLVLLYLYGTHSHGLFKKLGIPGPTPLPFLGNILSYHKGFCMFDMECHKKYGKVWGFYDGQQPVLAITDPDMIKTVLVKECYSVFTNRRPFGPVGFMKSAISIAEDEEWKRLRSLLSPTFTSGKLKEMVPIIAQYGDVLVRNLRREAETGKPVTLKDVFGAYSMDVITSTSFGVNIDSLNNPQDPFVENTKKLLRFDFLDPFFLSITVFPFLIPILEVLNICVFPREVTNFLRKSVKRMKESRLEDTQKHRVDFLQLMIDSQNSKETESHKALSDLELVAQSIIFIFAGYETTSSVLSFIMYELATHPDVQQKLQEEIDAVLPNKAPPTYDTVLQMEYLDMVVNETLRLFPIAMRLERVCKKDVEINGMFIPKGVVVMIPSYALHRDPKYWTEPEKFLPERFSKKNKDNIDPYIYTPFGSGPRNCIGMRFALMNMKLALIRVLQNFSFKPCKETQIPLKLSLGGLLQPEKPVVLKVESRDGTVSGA

CYP450 = CYP450 (Homo sapiens, UniProt P04798+P05177+P05181+P08684+P10632+P10635+P11509+P11712+P13584+P20813+P20815+P20853+P24462+P24903+P33260+P33261+P51589+P78329+P98187+Q02928+Q08477+Q16678+Q16696+Q5TCH4+Q6VVX0+Q7Z449+Q8TAV3+Q96SQ9+Q9HB55); assay: Inhibition of human CYP450; type: ADME, protein assay
Method in brief: (§2)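 Binding-assay format used to measure inhibition of major human CYP450 enzymes and hERG.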

[4] = target: T1, Phosphatidylinositol 4,5-bisphosphate 3-kinase catalytic subunit beta isoform (Homo sapiens, UniProt P42338); assay: Inhibition of PI3Kbeta in PTEN-deficient human LNCaP C4-2 cells assessed as reduction in AKT phosphorylation at Ser473 residue after 2 hrs by mesoscale assay; type: cell-based
T1 sequence (P42338 whole entry, canonical isoform): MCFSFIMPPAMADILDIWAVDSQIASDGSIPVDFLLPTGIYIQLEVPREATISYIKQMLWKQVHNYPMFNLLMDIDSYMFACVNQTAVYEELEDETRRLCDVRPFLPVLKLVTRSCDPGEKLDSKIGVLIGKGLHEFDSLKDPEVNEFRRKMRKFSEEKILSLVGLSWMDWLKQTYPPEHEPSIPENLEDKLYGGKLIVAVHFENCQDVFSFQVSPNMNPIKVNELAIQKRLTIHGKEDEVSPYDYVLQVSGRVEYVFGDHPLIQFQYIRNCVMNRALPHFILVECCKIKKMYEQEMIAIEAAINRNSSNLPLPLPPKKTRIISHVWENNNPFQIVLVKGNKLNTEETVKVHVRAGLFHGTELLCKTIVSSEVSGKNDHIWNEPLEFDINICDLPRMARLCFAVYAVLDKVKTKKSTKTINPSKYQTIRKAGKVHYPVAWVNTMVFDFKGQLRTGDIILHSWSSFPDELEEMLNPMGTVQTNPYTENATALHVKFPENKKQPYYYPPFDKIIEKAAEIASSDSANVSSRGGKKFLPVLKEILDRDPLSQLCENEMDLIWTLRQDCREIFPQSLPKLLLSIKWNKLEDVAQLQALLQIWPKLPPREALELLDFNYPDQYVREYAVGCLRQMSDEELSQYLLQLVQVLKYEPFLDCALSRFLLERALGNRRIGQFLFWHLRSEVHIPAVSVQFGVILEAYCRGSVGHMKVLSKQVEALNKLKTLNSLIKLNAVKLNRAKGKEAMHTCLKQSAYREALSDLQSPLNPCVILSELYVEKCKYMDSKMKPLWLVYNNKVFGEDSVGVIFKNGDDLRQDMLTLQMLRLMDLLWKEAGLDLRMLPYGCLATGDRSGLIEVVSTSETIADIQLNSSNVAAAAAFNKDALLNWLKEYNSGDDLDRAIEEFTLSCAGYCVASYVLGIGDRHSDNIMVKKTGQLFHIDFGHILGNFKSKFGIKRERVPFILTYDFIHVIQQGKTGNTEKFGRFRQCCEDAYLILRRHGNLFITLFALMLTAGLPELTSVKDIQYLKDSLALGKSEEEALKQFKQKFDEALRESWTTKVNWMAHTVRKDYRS
Method in brief: (§3)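 Cellular readout: pAKT1 Ser473 normalized to total AKT1, expressed as units pAKT1 Ser473 per nanogram total AKT1; cells treated under serum-free conditions.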

[5] = Protein binding in cynomolgus monkey plasma at 1 mg/kg administered as iv infusion for 30 mins and measured after 24 hrs by ESI-LC/MS/MS analysis; type: ADME, organism-based, Macaca fascicularis; conditions: read-out: PPB (converted)
[6] = Volume of distribution at steady state in rhesus monkey at 1 mg/kg administered as iv infusion for 30 mins and measured after 24 hrs by ESI-LC/MS/MS analysis; type: ADME, organism-based, Macaca mulatta; conditions: in vivo, read-out: Vdss
[7] = Oral bioavailability in Sprague-Dawley rat at 5 mg/kg dosed via gavage after 24 hrs by ESI-LC/MS/MS analysis; type: ADME, organism-based; conditions: in vivo
[8] = target: T1, Phosphatidylinositol 4,5-bisphosphate 3-kinase catalytic subunit beta isoform; assay: Inhibition of PI3Kbeta in PTEN-deficient human MDA-MB-415 cells assessed as reduction in AKT phosphorylation at Ser473 residue after 2 hrs by mesoscale assay; type: cell-based; method in brief: as §3
[9] = target: T1, Phosphatidylinositol 4,5-bisphosphate 3-kinase catalytic subunit beta isoform; assay: Inhibition of PI3Kbeta in PTEN-deficient human PC3 cells assessed as reduction in AKT phosphorylation at Ser473 residue after 2 hrs by mesoscale assay; type: cell-based, PC-3; method in brief: as §3
[10] = Clearance in cynomolgus monkey at 1 mg/kg administered as iv infusion for 30 mins and measured after 24 hrs by ESI-LC/MS/MS analysis; type: ADME, organism-based, Macaca fascicularis; conditions: in vivo
[11] = Dissociation constant, acidic pKa of compound; type: physicochemical
[12] = Protein binding in Sprague-Dawley rat plasma at 1 mg/kg administered as iv infusion for 30 mins and measured after 24 hrs by ESI-LC/MS/MS analysis; type: ADME, organism-based; conditions: read-out: PPB (converted)
[13] = target: T1, Phosphatidylinositol 4,5-bisphosphate 3-kinase catalytic subunit beta isoform; assay: Inhibition of PI3Kbeta in PTEN-deficient human LNCAP cells assessed as reduction in AKT phosphorylation at Ser473 residue after 2 hrs by mesoscale assay; type: cell-based; method in brief: as §3
[14] = Apparent permeability across basolateral to apical side in human Caco2 cells at 10 uM after 1 to 2 hrs by LC/MS/MS analysis; type: ADME, cell-based; conditions: Caco-2
[15] = Protein binding in rhesus monkey plasma at 1 mg/kg administered as iv infusion for 30 mins and measured after 24 hrs by ESI-LC/MS/MS analysis; type: ADME, organism-based, Macaca mulatta; conditions: read-out: PPB (converted)
[16] = target: Voltage-gated inwardly rectifying potassium channel KCNH2 (Homo sapiens, UniProt Q12809); assay: Inhibition of human ERG; method in brief: as §2
[17] = Volume of distribution at steady state in cynomolgus monkey at 1 mg/kg administered as iv infusion for 30 mins and measured after 24 hrs by ESI-LC/MS/MS analysis; type: ADME, organism-based, Macaca fascicularis; conditions: in vivo, read-out: Vdss
[18] = Protein binding in Beagle dog plasma at 1 mg/kg administered as iv infusion for 30 mins and measured after 24 hrs by ESI-LC/MS/MS analysis; type: ADME, organism-based, Canis lupus familiaris; conditions: read-out: PPB (converted)
[19] = Oral bioavailability in cynomolgus monkey at 5 mg/kg dosed via gavage after 24 hrs by ESI-LC/MS/MS analysis; type: ADME, organism-based, Macaca fascicularis; conditions: in vivo
[20] = Genotoxicity in Salmonella typhimurium by Ames test; type: toxicity; conditions: salmonella enterica subsp. enterica serovar typhimurium
[21] = target: T1, Phosphatidylinositol 4,5-bisphosphate 3-kinase catalytic subunit beta isoform; assay: Inhibition of PI3Kbeta in PTEN-deficient human ZR-75-1 cells assessed as reduction in AKT phosphorylation at Ser473 residue after 2 hrs by mesoscale assay; type: cell-based; method in brief: as §3
[22] = Clearance in human hepatocytes at 1 uM measured up to 250 mins by UHPLC-HRMS analysis; type: ADME, cell-based, Hepatocyte; conditions: 250 min, 1 µM
[23] = Apparent permeability across apical to basolateral side in human Caco2 cells at 10 uM after 1 to 2 hrs by LC/MS/MS analysis; type: ADME, cell-based; conditions: Caco-2
PI3K p110 beta/p85 alpha = PI3K p110 beta/p85 alpha (Homo sapiens, UniProt P42338); assay: Inhibition of recombinant human full-length N-terminal His6-tagged p110beta/human recombinant full-length untagged p85alpha expressed in baculovirus infected Sf21 insect cells using PIP2 as substrate after 30 mins in presence of ATP at 2xKm concentration by TR-FRET assay; method in brief: as §1
Chain of PI3K p110 beta/p85 alpha (P27986 whole entry): as the sequence (P27986 whole entry, canonical isoform) above
Chain of PI3K p110 beta/p85 alpha (P42338 whole entry): as the sequence (P42338 whole entry, canonical isoform) above

SMILES	IC50 [1]	IC50 [2] [nM]	IC50 [3] [nM]	also measured
Cc1cc(C(C)Nc2ccccc2)c2nc(N3CCOCC3)cc(=O)n2c1 (stereo unspecified)	500 nM	> 10000	7600	–
Cc1nc2c(-c3nnc[nH]3)cc(-c3ccnc(N)c3F)cc2n1-c1ccnc2c(F)ccc(F)c12	–	–	–	IC50 (Cytochrome P450 3A4): > 25000 nM; IC50 (CYP450): > 25000 nM; EC50 [4]: 15 nM; fraction unbound at 24 h [5]: 0.06; Vd [6]: 0.6 L/kg; bioavailability [7]: 60%; EC50 [8]: 12 nM; EC50 [9]: 9 nM; clearance [10]: 2.17 mL/min/kg; pKa [11]: 4.8; fraction unbound at 24 h [12]: 0.19; EC50 [13]: 53 nM; Papp B→A at 10 µM [14]: 31 ×10⁻⁶ cm/s; fraction unbound at 24 h [15]: 0.07; IC50 [16]: > 25000 nM; Vd [17]: 0.5 L/kg; fraction unbound at 24 h [18]: 0.08; bioavailability [19]: 64%; Activity [20]: Non-Toxic; EC50 [21]: 6 nM
Cc1nc2c(-c3nnc[nH]3)cc(-c3ccnc(C(F)F)c3)cc2n1-c1ccnc2c(F)ccc(F)c12	402 nM	9420	680	–
Cc1nc2c(-c3nnc[nH]3)cc(-c3c(F)cnc(N)c3F)cc2n1-c1ccnc2c(F)ccc(F)c12	1660 nM	> 10000	2520	–
Cc1nc2c(-c3nnc[nH]3)cc(-c3ccncc3)cc2n1-c1ccnc2c(F)ccc(F)c12	–	> 10000	–	IC50 (Cytochrome P450 3A4): 1000 nM; pKa [11]: 5.3; CLH [22]: 4 mL/min/kg and 10.2 mL/min/kg
Clc1cccc2c(-n3cnc4c(-c5ncn[nH]5)cc(-c5ccncc5)cc43)ccnc12	100 nM	5300	350	–
CNc1nccc(-c2cc(-c3nnc[nH]3)c3nc(C)n(-c4ccnc5c(F)ccc(F)c45)c3c2)c1F	> 10000 nM	> 10000	> 10000	–
Cc1cc(-c2cc(-c3nnc[nH]3)c3nc(C)n(-c4ccnc5c(F)ccc(F)c45)c3c2)ccn1	300 nM and 122 nM and 1110 nM	> 10000	–	IC50 (Cytochrome P450 3A4): 19000 nM; pKa [11]: 5.9
Cc1nccc(-c2cc(-c3nnc[nH]3)c3nc(C)n(-c4ccnc5c(F)ccc(F)c45)c3c2)n1	35 nM	2720	55	–
Cc1nc2c(-c3nnc[nH]3)cc(-c3ccnc(N)c3)cc2n1-c1ccnc2c(F)ccc(F)c12	–	> 10000	–	IC50 (Cytochrome P450 3A4): > 25000 nM; pKa [11]: 6.1; Papp B→A at 10 µM [14]: 18 ×10⁻⁶ cm/s; Papp A→B at 10 µM [23]: 1.7 ×10⁻⁶ cm/s
Cc1cc(-c2cc(-c3nnc[nH]3)c3nc(C)n(-c4ccnc5c(F)ccc(F)c45)c3c2)ncn1	1140 nM	> 10000	1270	–
Cc1nc2c(-c3nnc[nH]3)cc(-c3ccnc(N)c3Cl)cc2n1-c1ccnc2c(F)ccc(F)c12	297 nM	> 10000	890	–
Cc1c(-c2cc(-c3nnc[nH]3)c3nc(C)n(-c4ccnc5c(F)ccc(F)c45)c3c2)ccnc1N	> 10000 nM	> 10000	> 10000	IC50 (PI3K p110 beta/p85 alpha): 2860 nM
Cc1nc2c(-c3nnc[nH]3)cc(-c3ccnc(Cl)c3)cc2n1-c1ccnc2c(F)ccc(F)c12	52 nM	6270	75	–
Clc1cccc2c(-n3cnc4c(-c5nnc[nH]5)cc(N5CCOCC5)cc43)ccnc12	12 nM	350	60	–
Cc1cc(-c2cc(-c3nnc[nH]3)c3nc(C)n(-c4ccnc5c(F)ccc(F)c45)c3c2)cc(N)n1	2590 nM	> 10000	6840	–
Cc1nc2c(-c3nnc[nH]3)cc(-c3cc(N)ncc3F)cc2n1-c1ccnc2c(F)ccc(F)c12	302 nM	> 10000	1500	–
C[C@@H](Nc1cc(F)cc(F)c1)c1cc(C(=O)N(C)C)cc2c(=O)cc(N3CCOCC3)oc12 [AZD-8186]	36 nM	6000	450	–
